In brackets after ≈: the same amount, converted by molar mass. Activity calls are given as the source filed them. The rule behind the calls is not given here.
How the values were obtained:
Saccharomyces cerevisiae [1] = test: Antifungal activity against Saccharomyces cerevisiae ATCC 7754 assessed as reduction in plasma membrane fluidity at 100 ug/mL
Zygosaccharomyces bailii [2] = test: Inhibition of cell growth in Zygosaccharomyces bailii at 50 ug/mL; type: functional, organism-based
In short: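 Exponentially growing Z. bailii ATCC 60483 in YPD broth at 30 °C with drug at 0, 50 or 100 µg/mL. Viable counts taken over time by serial dilution in sterile saline and plating on YPD agar, 48 h at 30 °C, then CFU counted.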

Zygosaccharomyces bailii [3] = test: Antifungal activity against Zygosaccharomyces bailii assessed as growth inhibition measured after 48 hr by macrodilution assay; type: functional
Zygosaccharomyces bailii [4] = test: Antifungal activity against Zygosaccharomyces bailii assessed as growth inhibition measured at pH 7 after 48 hr by macrodilution assay; type: functional
In short: (§1)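 Broth macrodilution in YPD adjusted to the stated pH, Z. bailii ATCC 60483. Serial 2-fold dilutions in DMF (1% final) added to broth; inoculum 10^5 CFU/mL from a 5 h 30 °C preculture. Static incubation, 30 °C, 48 h. MIC is the lowest concentration with no visible growth; MFC is the lowest with no regrowth after 48 h subculture in drug-free YPD.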

Zygosaccharomyces bailii [5] = test: Antifungal activity against Zygosaccharomyces bailii assessed as growth inhibition measured at pH 9 after 48 hr by macrodilution assay; type: functional
In short: as §1

Zygosaccharomyces bailii [6] = test: Antifungal activity against Zygosaccharomyces bailii assessed as growth inhibition measured at pH 3 after 48 hr by macrodilution assay; type: functional
In short: as §1

Zygosaccharomyces bailii [7] = test: Antifungal activity against Zygosaccharomyces bailii assessed as growth inhibition measured at pH 5 after 48 hr by macrodilution assay; type: functional
In short: as §1

Saccharomyces cerevisiae [8] = test: Antifungal activity against Saccharomyces cerevisiae ATCC 7754 assessed as reduction in plasma membrane fluidity at 25 ug/mL
Zygosaccharomyces bailii [9] = test: Antifungal activity against Zygosaccharomyces bailii assessed as growth inhibition at MFC measured after 24 hr by macrodilution assay in presence of cycloheximide protein synthesis inhibitor; type: functional, organism-based
In short: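 Z. bailii ATCC 60483 exponential cells grown in YPD broth at 30 °C with 50 µg/mL cycloheximide. After 24 h, agent added at its MFC. Viable counts by serial dilution in sterile saline, plating on YPD agar, 48 h at 30 °C, then colony counting.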

Zygosaccharomyces bailii [10] = test: Antifungal activity against Zygosaccharomyces bailii assessed as reduction in cell viability at 100 ug/mL treated at 24, 48 and 72 hr measured after 1 hr of each addition

SMILES	MFC (Zygosaccharomyces bailii [3]) [µg/mL]	MFC (Zygosaccharomyces bailii [3]; read-out: MFC) [µg/mL]	also measured
CCCCCCCCO			Activity (Saccharomyces cerevisiae [1]): inactive
CCCCCCCCOC(=O)c1cc(O)c(O)c(O)c1			Activity (Saccharomyces cerevisiae [1]): Active
C[C@@H]1C[C@@H]([C@H](O)CC2CC(=O)NC(=O)C2)C(=O)[C@@H](C)C1			inhibition (Zygosaccharomyces bailii [2]): Active
CCC/C=C/C(=O)O [(2E)-HEXENOIC ACID]	1600 (≈ 14 mM)	800 (≈ 7.01 mM)	
CCC/C=C\C(=O)O [(2Z)-HEXENOIC ACID]	1600 (≈ 14 mM)	800 (≈ 7.01 mM)	
C/C=C/c1ccc(OC)cc1 [ANETHOLE]	400 (≈ 2.7 mM)	200 (≈ 1.35 mM)	MFC (Zygosaccharomyces bailii [4]): 1600 µg/mL (≈ 10.8 mM); MIC (Zygosaccharomyces bailii [4]): 800 µg/mL (≈ 5.4 mM); MFC (Zygosaccharomyces bailii [5]): 1600 µg/mL (≈ 10.8 mM); MIC (Zygosaccharomyces bailii [5]): 1600 µg/mL (≈ 10.8 mM); MFC (Zygosaccharomyces bailii [6]): 1600 µg/mL (≈ 10.8 mM); MIC (Zygosaccharomyces bailii [6]): 100 µg/mL (≈ 0.675 mM); MFC (Zygosaccharomyces bailii [7]): 1600 µg/mL (≈ 10.8 mM); MIC (Zygosaccharomyces bailii [7]): 400 µg/mL (≈ 2.7 mM)
CCCCCC(=O)O [HEXANOATE]	3200 (≈ 27.5 mM)	800 (≈ 6.89 mM)	
C/C=C/C=C/C(=O)OC [METHYL SORBATE]	> 3200	> 3200	
Clc1ccc(COC(Cn2ccnc2)c2ccc(Cl)cc2Cl)c(Cl)c1 (stereo not given) [MICONAZOLE]	12.5 (≈ 0.03 mM)	12.5 (≈ 0.03 mM)	
CC1(C)CCC[C@]2(C)[C@@H](C=O)C(C=O)=CC[C@@H]12 [POLYGODIAL]	50 (≈ 0.213 mM)	50 (≈ 0.213 mM)	Activity (Saccharomyces cerevisiae [8]): Active; growth inhibition (GI) (Zygosaccharomyces bailii [9]): Active; inhibition (Zygosaccharomyces bailii [10]): Active
C/C=C/C=C/C(=O)O [SORBIC ACID]	1600 (≈ 14.3 mM)	800 (≈ 7.13 mM)	
